Rows were chosen to be rich in hits. Some 5.9% of all compounds tested hit in one or more screens of this group.
Tcruzi prolif – T. cruzi proliferation inhibition. T. cruzi beta-gal in NIH3T3, GalScreen luminescence, 90 h. inhibition, % at 8.34 µM. 77,000 tested, 5.9% active. AID 624255;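 active = mean inhibition above about 93%, with at least 55% of replicates each passing it, limit read from the data, passing the limit was not always enough; inconclusive = only one of those two conditions holds; inactive = neither condition holds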
IDH1 R132H inh – IDH1 R132H (human) inhibition | IDH1 R132H reductase, diaphorase/resazurin fluorescence, 60 min | inhibition, % at 10 µM | 70,000 tested, 0.18% active | AID 624101; in the data active = inhibition above about 34%; inconclusive = no clear call, values can overlap the other calls; inactive = below about 11%;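 also: 0% = DMSO and 100% = no enzyme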
GASC1 inh – inhibitors of human demethylase GASC-1 KDM4C | AID 720574 | 96,000 tested, 0.15% active | inhibition, % at 12.5 µM | Q9H3R0 | GST-KDM4C 2-372, H3K9me3 peptide, LANCE TR-FRET;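 active = mean replicate inhibition above about 25%, with at least 55% of replicates also reaching it, limit read from the data, passing the limit was not always enough; inconclusive = only one of those two conditions met; inactive = neither condition met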
Target sequence (Q9H3R0 2-372 limits assumed): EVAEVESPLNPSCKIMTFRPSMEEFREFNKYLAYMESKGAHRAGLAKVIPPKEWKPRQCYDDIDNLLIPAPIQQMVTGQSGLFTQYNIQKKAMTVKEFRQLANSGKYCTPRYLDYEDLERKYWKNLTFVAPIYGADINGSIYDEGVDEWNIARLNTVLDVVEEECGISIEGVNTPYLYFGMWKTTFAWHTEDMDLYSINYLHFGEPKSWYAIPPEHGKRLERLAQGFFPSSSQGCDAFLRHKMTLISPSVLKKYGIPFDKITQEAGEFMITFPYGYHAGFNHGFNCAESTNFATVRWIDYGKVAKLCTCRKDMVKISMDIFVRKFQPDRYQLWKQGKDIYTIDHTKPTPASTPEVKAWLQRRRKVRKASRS
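Test system: N-terminal GST-fused human GASC-1 (KDM4C) fragment, residues 2-372; quantity: GASC-1 enzyme at 10 nM final in reaction; dosing: single dose; schedule: 30 min demethylation and 1 h detection at room temperature; signal: LANCE TR-FRET, excitation 340 nm, emissions 618 and 671 nm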
Pf Dd2 inh – blocks growth of Plasmodium falciparum Dd2 parasites; P. falciparum Dd2 growth, SYBR Green, 72 h; stronger effect = lower value; activity change, % at 10 µM; AID 1159554; 94,000 tested, 2.3% active; in the data active = activity change below about -80%; inconclusive = no clear call, values can overlap the other calls
Active calls of the source: *; ? = inconclusive; · = no result shown; ! = not confirmed by another sample.

SMILES	Tcruzi prolif	IDH1 R132H inh	GASC1 inh	Pf Dd2 inh
Cc1ccc(S(=O)(=O)N(C)C[C@@H]2Oc3cc(C#Cc4ccncc4)ccc3S(=O)(=O)N([C@@H](C)CO)C[C@H]2C)cc1	82	0	·	-81*
COc1ccc(S(=O)(=O)N(C)CC(=O)Nc2cc(C)ccc2C)cc1C	·	-1	·	·
COc1ccccc1C#Cc1ccc2c(c1)O[C@@H](CN(C)Cc1cccnc1)[C@H](C)CN([C@@H](C)CO)S2(=O)=O	·	·	-1	-83*
CO[C@@H]1CN(C)C(=O)c2ccc(NC(=O)Nc3cccc(Cl)c3)cc2OC[C@@H](C)NC[C@H]1C	-92	0	-1	-84*
O=C(C[C@H]1CC[C@H]2[C@@H](COC[C@@H](O)CN2CC2CCCCC2)O1)NCc1ccc(F)cc1	-1	·	1	·
O=C(Nc1ccc(C(F)(F)F)cc1)N1C[C@@H]2N[C@H](C1)C2c1ccc(-c2cccnc2)cc1 (some centres not stated)	·	·	0	-91*!
O=C(CSC1CC(=O)N(c2cccc(Cl)c2)C1=O)Nc1ccc(Br)cc1 (configuration not stated)	·	0	·	·
CCNC(=O)[C@@H]1[C@@H](CO)[C@@H]2Cn3c(ccc(-c4ccccc4OC)c3=O)[C@@H]2N1CC	12	·	2	11
N#C[C@H]1[C@@H](c2ccc(C#Cc3ccccc3F)cc2)[C@@H](CO)N1C(=O)C1CCCC1	·	·	4	-89*
C[C@H]1CN([C@@H](C)CO)C(=O)c2cc(NS(=O)(=O)c3ccc(Cl)cc3)ccc2O[C@@H]1CN(C)Cc1ccc(C(=O)Nc2ccccc2N)cc1	86	·	-3	-43
COc1cccc(C#Cc2ccc3c(c2)O[C@@H](CN(C)C(C)=O)[C@@H](C)CN([C@@H](C)CO)S3(=O)=O)c1	33	-4	-2	-71
C/C=C/c1ccc([C@@H]2[C@H](C#N)N(C(=O)Cc3ccccn3)[C@H]2CO)cc1	91	·	-1	-32
C[C@H]1CN([C@@H](C)CO)C(=O)c2cc(C#Cc3ccncc3)cnc2O[C@@H]1CN(C)Cc1ccncc1	68	37*	1	-19
CCCC#Cc1ccc2c(c1)O[C@@H](CN(C)C)[C@@H](C)CN([C@H](C)CO)S2(=O)=O	54	59*	53*	0
Cc1noc(C)c1S(=O)(=O)Nc1ccc2c(c1)C(=O)N([C@H](C)CO)C[C@@H](C)[C@@H](CN(C)C(=O)Nc1ccc(F)cc1)OCCCC[C@@H](C)O2	81	·	1	-85*
Cc1ccc(N(C(=O)COc2ccc(C)cc2C)C2C=CS(=O)(=O)C2)cc1 (configuration not stated)	·	0	·	·
CCN1CCOC(CC(=O)Nc2cc(OC)cc(OC)c2)C1=O (configuration not stated)	·	0	·	·
O=C(CSc1nccc(=O)[nH]1)N1CCc2ccccc21	·	0	·	·
O=C(CCCCCC(=O)NN=C1CCCC1)NO	·	0	·	·
COc1ccc(S(=O)(=O)Nc2cccc3c2O[C@@H](CN(C)Cc2ccc(C(=O)Nc4ccccc4N)cc2)[C@H](C)CN([C@H](C)CO)C3=O)cc1	·	·	0	-34
C[C@H](O)C#Cc1ccc([C@@H]2[C@H]3CN(C(=O)c4ccc5c(c4)OCO5)CCCCN3[C@H]2CO)cc1	33	·	2	17
C[C@@H]1CCCCO[C@H](CN(C)CC2CC2)[C@H](C)CN([C@@H](C)CO)C(=O)c2cc(NC(=O)Nc3cccc4ccccc34)ccc2O1	81	·	-2	-80
O=c1cc(-c2ccc(O)cc2)oc2cc(O[C@@H]3O[C@H](CO)[C@@H](O)[C@H](O)[C@H]3O[C@H]3OC[C@](O)(CO)[C@H]3O)ccc12	·	0	·	·
COc1ccc2c3c([nH]c2c1)[C@H](CO)N(C(=O)C1CCCCC1)CC31CCN(Cc2nccs2)CC1	·	·	0	-88*
N#Cc1cccc(-c2ccc([C@H]3[C@H]4CN(C(=O)Nc5ccccc5)CCCCN4[C@H]3CO)cc2)c1	57	·	-1	13
C[C@@H]1CN([C@H](C)CO)C(=O)c2cc(C#Cc3ccccc3F)cnc2O[C@H]1CN(C)C(=O)c1ccc2c(c1)OCO2	79	-8	1	-86*
COc1ccc2c3c(n(C)c2c1)[C@@H](CO)N(C(=O)c1ccc(F)cc1)CC31CN(C(=O)Nc2ccc(F)cc2)C1	·	·	-1	-89*

Screening results as filed in PubChem.
